Three compounds from ChEMBL document CHEMBL2390837, “Synthesis, cytotoxic activity and DNA-interaction studies of novel anthraquinone-thiosemicarbazones with tautomerizable methylene group” (Eur J Med Chem, 2013) can be followed below.

Assay [1] has as its system HeLa. In words: Cell cycle arrest in human HeLa cells assessed as accumulation at subG1 phase at IC50 after 24 hrs by propidium iodide staining-based FACS flow cytometric analysis (reference value: 9.10%). The assay is classed as functional.
Assay [2] has as its system Escherichia coli. As to the kind of experiment: Induction of Escherichia coli XL1 blue pUC18 DNA cleavage assessed as conversion of supercoiled DNA to relaxed circular DNA at 1:2 compound to iron molar ratio after 90 mins by agarose gel electrophoresis in presence of Fe3+. Summed up:
(§1)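 AQ-thiosemicarbazone (4 μL of 10 mM) preincubated 60 min at 37 °C in bicarbonate buffer with 2 μL of FeSO₄ or FeCl₃ (20 mM or 40 mM stock). pUC18 (2 μL) then added and incubated a further 90 min. Products run on 1% agarose in TAE at 80 V and stained with ethidium bromide (0.5 µg/mL).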

The subject of assay [3] is HeLa. As to the kind of experiment: Induction of apoptosis in human HeLa cells at IC90 after 24 hrs by propidium iodide staining-based FACS flow cytometric analysis in presence of caspase-9 inhibitor Z-LEHD-FMK. It is filed as functional, cell-based. Background: Flow cytometry measures light scatter and fluorescence of single cells or particles in a stream.
In the next assay the test system is K562. As to the kind of experiment: Cytotoxicity against human K562 cells after 72 hrs by MTT assay. The assay is classed as functional, cell-based. The settings on record: K562, 72 h. The method, boiled down:
(§2)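 Cells seeded in 96-well plates: HeLa 2000, MDA-MB-361 7000, MDA-MB-453 3000, K562, A549 and MRC-5 5000 per well. Compounds added at 5–100 μM (final), DMSO ≤0.5%, in RPMI-1640 with 10% FBS. Added after 24 h, except K562 at 2 h after seeding. Exposure 72 h, then MTT 4 h at 37 °C, SDS solubilization, A570 read. IC50 is the mean ± SD of three independent experiments.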

Assay [4] concerns HeLa. As to the kind of experiment: Cell cycle arrest in human HeLa cells assessed as accumulation at subG1 phase at 2 times IC50 after 24 hrs by propidium iodide staining-based FACS flow cytometric analysis (reference value: 9.10%). It is filed as functional.
For assay [5], the system named is HeLa. As to the kind of experiment: Cell cycle arrest in human HeLa cells assessed as accumulation at G2/M phase at 2 times IC50 after 24 hrs by propidium iodide staining-based FACS flow cytometric analysis (reference value: 21.66%). The assay is classed as functional.
For the next assay, the system named is MRC5. As to the kind of experiment: Cytotoxicity against human MRC5 cells after 72 hrs by MTT assay. It is filed as cell-based. The following applies: MRC5, 72 h. Summed up:
as §2

The test system of assay [6] is HeLa. As to the kind of experiment: Cell cycle arrest in human HeLa cells assessed as accumulation at S phase at 2 times IC50 after 24 hrs by propidium iodide staining-based FACS flow cytometric analysis (reference value: 16.22%). It is filed as functional.
Another assay relates to MDA-MB-361. As to the kind of experiment: Cytotoxicity against human MDA-MB-361 cells after 72 hrs by MTT assay. The assay is classed as functional, cell-based. The settings on record: MDA-MB-361, 72 h. The method, boiled down:
as §2
Background: Formazan colour is commonly taken as a measure of viable cells.

For assay [7], the system named is DNA. In words: Binding affinity to calf thymus DNA at 20 to 80 uM after 1.5 hrs by UV-vis spectrophotometric analysis. It is filed as nucleic-acid assay. The following applies: Bos taurus. Summed up: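 UV–Vis spectra (200–800 nm, 1 cm cells) of compound at 20, 40, 60 or 80 μM, with or without 0.12 mM CT-DNA. CT-DNA was dissolved in 10 mM Tris-HCl pH 7.9. Mixtures were in 40 mM bicarbonate buffer pH 8.4, incubated 1.5 h at 37 °C with occasional vortexing.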

Assay [8] has as its system HeLa. As to the kind of experiment: Cell cycle arrest in human HeLa cells assessed as accumulation at G1 phase at IC50 after 24 hrs by propidium iodide staining-based FACS flow cytometric analysis (reference value: 51.97%). It is filed as functional.
In assay [9] the test system is HeLa. In words: Induction of apoptosis in human HeLa cells at IC90 after 24 hrs by propidium iodide staining-based FACS flow cytometric analysis in presence of caspase-8 inhibitor Z-IETD-FMK. It is filed as functional, cell-based.
Assay [10] has as its system Escherichia coli. As to the kind of experiment: Induction of Escherichia coli XL1 blue pUC18 DNA cleavage assessed as conversion of supercoiled DNA to relaxed circular DNA at 1:1 compound to iron molar ratio after 90 mins by agarose gel electrophoresis in presence of Fe3+. Summed up: as §1
The test system of the next assay is A549. In words: Cytotoxicity against human A549 cells after 72 hrs by MTT assay. It is filed as functional, cell-based. The following applies: A549, 72 h. The method, boiled down:
as §2

In assay [11] the test system is Escherichia coli. As to the kind of experiment: Induction of Escherichia coli XL1 blue pUC18 DNA cleavage assessed as conversion of supercoiled DNA to relaxed circular DNA at 2 mM after 90 mins by agarose gel electrophoresis. Summed up:
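Supercoiled pUC18 (262 ng, from E. coli XL1 blue) incubated with 2 mM compound in 20 μL of 40 mM bicarbonate buffer pH 8.4 at 37 °C for 90 min. Reaction stopped with loading buffer. Analyzed on 1% agarose in TAE pH 8.24 at 80 V and stained with ethidium bromide (0.5 µg/mL).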

For assay [12], the system named is HeLa. As to the kind of experiment: Cell cycle arrest in human HeLa cells assessed as accumulation at subG1 phase after 24 hrs by propidium iodide staining-based FACS flow cytometric analysis. It is filed as functional.
Assay [13] relates to Escherichia coli. In words: Induction of Escherichia coli XL1 blue pUC18 DNA cleavage assessed as conversion of supercoiled DNA to relaxed circular DNA at 1:2 compound to iron molar ratio after 90 mins by agarose gel electrophoresis in presence of Fe2+. The method, boiled down:
as §1

Assay [14] relates to HeLa. As to the kind of experiment: Cell cycle arrest in human HeLa cells assessed as accumulation at G2/M phase at IC50 after 24 hrs by propidium iodide staining-based FACS flow cytometric analysis (reference value: 21.66%). It is filed as functional.
Assay [15] has as its system HeLa. As to the kind of experiment: Cell cycle arrest in human HeLa cells assessed as accumulation at S phase at IC50 after 24 hrs by propidium iodide staining-based FACS flow cytometric analysis (reference value: 16.22%). The assay is classed as functional.
Assay [16] deals with HeLa. In words: Cytotoxicity against human HeLa cells after 72 hrs by MTT assay. The assay is classed as functional, cell-based. Summed up: as §2
Assay [17] relates to Radical scavenging activity. As to the kind of experiment: Antioxidant activity assessed as DPPH radical scavenging activity after 30 mins by spectrophotometric analysis. The assay is classed as functional. Summed up: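 Test solutions at 8–1000 μM in methanol mixed 1:1 by volume with 200 μM DPPH in methanol, kept 30 min in the dark at room temperature. Absorbance read at 517 nm against blanks without DPPH. Percent scavenging = (A_DPPH − A_sample)/A_DPPH × 100. IC50 (concentration halving DPPH absorbance) read from a plot of % versus concentration. Ascorbic acid and BHT used as standards.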
A general note: DPPH is a stable violet radical that fades when it is reduced.

In assay [18] the test system is HeLa. In words: Induction of apoptosis in human HeLa cells at IC90 after 24 hrs by propidium iodide staining-based FACS flow cytometric analysis in presence of caspase-3 inhibitor Z-DEVD-FMK. The assay is classed as functional, cell-based.
Assay [19] deals with HeLa. In words: Cell cycle arrest in human HeLa cells assessed as accumulation at G1 phase at 2 times IC50 after 24 hrs by propidium iodide staining-based FACS flow cytometric analysis (reference value: 51.97%). It is filed as functional.
The next assay relates to MDA-MB-453. In words: Cytotoxicity against human MDA-MB-453 cells after 72 hrs by MTT assay. It is filed as functional, cell-based. The following applies: MDA-MB-453, 72 h. Summed up: as §2
Assay [20] relates to Escherichia coli. As to the kind of experiment: Induction of Escherichia coli XL1 blue pUC18 DNA cleavage assessed as conversion of supercoiled DNA to relaxed circular DNA at 1:1 compound to iron molar ratio after 90 mins by agarose gel electrophoresis in presence of Fe2+. The method, boiled down: as §1
Assay [21] relates to DNA. In words: Binding affinity to calf thymus DNA after 1.5 hrs by spectroscopic titration. It is filed as nucleic-acid assay. The following applies: Bos taurus. The method, boiled down: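 Absorbance titration in 40 mM bicarbonate buffer pH 8.4. Compound held fixed at 40 μM, CT-DNA varied at (0.2–1.6) × 10⁻⁴ M. Mixtures incubated 1.5 h at 37 °C, then UV–Vis spectra recorded from 200 to 800 nm. K_B taken from a plot of [DNA]/(εA − εF) versus [DNA].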

Structures are written as SMILES. Active and inactive are the calls of the source. The rule behind the calls is not given here.

In general, IC50 refers to the concentration needed to halve the response being measured. For the compound `CCCCCCNC(=S)N/N=C(/CC(=O)c1cccc2c1C(=O)c1ccccc1C2=O)C(=O)OCC`, the Activity in the assay with HeLa [1] is 25.02%; in the assay on HeLa [4], 37.32%; with HeLa [5] it was 3.84%; with HeLa [6], 17.17%; in the assay on HeLa [8], 37.89%; in the assay with HeLa [12] it was “Dose-dependent effect”. The Activity in the assay with HeLa [14] was found to be 19.83%; in the assay on HeLa [15], 14.62%; with HeLa [19], 36.66%. Moreover, the result with Escherichia coli [2], with Escherichia coli [10], with Escherichia coli [11] and in the assay on Escherichia coli [20] was inactive. Further, the result in the assay with HeLa [3], in the assay with DNA [7], in the assay on HeLa [9], in the assay on Escherichia coli [13] and in the assay with HeLa [18] was Active. In addition, the IC50 worked out at 5.86 µM in the assay on K562; 42.1 µM with MRC5; 4.45 µM in the assay with MDA-MB-361; 43.6 µM in the assay with A549; 7.66 µM in the assay on HeLa [16]; 26.1 µM in assay [17]. This compound showed an IC50 with MDA-MB-453 of 19.6 µM.
For the compound `CCOC(=O)/C(CC(=O)c1cccc2c1C(=O)c1ccccc1C2=O)=N\NC(=S)NCc1cccs1`, the Activity in the assay on HeLa [1] was 28.61%; in the assay with HeLa [4], 36.27%; in the assay with HeLa [5], 3.79%; in the assay on HeLa [6], 13.79%; with HeLa [8], 32.36%; in the assay on HeLa [12], “Dose-dependent effect”. The results for the Activity with HeLa [14], in the assay on HeLa [15] and in the assay with HeLa [19] were 15.34%, 20.62% and 40.07%, respectively. In addition, the result in the assay with HeLa [3], with DNA [7], with HeLa [9] and with HeLa [18] was Active. For the same compound, the IC50 in the assay with K562 came to 2.8 µM; with MRC5, 24.4 µM; in the assay on MDA-MB-361, 25.4 µM; with A549, 12.9 µM; in the assay on HeLa [16], 8.25 µM; in [17] it was 66.5 µM. Also, the IC50 in the assay on MDA-MB-453 was determined as 13.5 µM. Besides, the result with Escherichia coli [11] was inactive.
As for `CCOC(=O)/C(CC(=O)c1cccc2c1C(=O)c1ccccc1C2=O)=N\NC(=S)Nc1ccccc1`, in the assay with DNA [21], the Kb came to 9.3 ×10⁹ /M. In addition, the Activity is 11.21% in the assay on HeLa [1]; 23.74% in the assay on HeLa [4]; 7.61% in the assay with HeLa [5]; 19.4% in the assay with HeLa [6]; 44.66% in the assay with HeLa [8]; “Dose-dependent effect” with HeLa [12]. Besides, the Activity came to 24.11% in the assay on HeLa [14], 17.82% with HeLa [15] and 44.72% in the assay on HeLa [19]. Besides, the outcome in the assay with HeLa [3], in the assay on DNA [7], with HeLa [9] and in the assay on HeLa [18] was Active. For the same compound, the IC50 is 3.59 µM with K562; 11.8 µM with MRC5; 6.61 µM with MDA-MB-361; 9.89 µM with A549; 8.19 µM in the assay on HeLa [16]; 26.2 µM in assay [17]. In the assay with MDA-MB-453, the IC50 is 6.91 µM. The outcome in the assay on Escherichia coli [11] was inactive.
